Myeloid diff MLP: myeloid differentiation induction. ER-HoxA9 myeloid progenitors, lysozyme-GFP differentiation, flow cytometry. calls only at 10 µM. AID 624256. 360,000 compounds, 1% hits;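 active means normalized GFP-positive differentiation at or above the plate's own cutoff, the solvent-only control mean plus 3 SD; inconclusive means no clear call, values can overlap the other calls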;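 further: cells exposed to compound for four days before flow analysis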
Pemphigus Ab inh: human desmoglein-3 autoantibody binding inhibition; AID 588358; 310,000 compounds, 0.48% hits; DSG3-coupled beads, scFv-anti-DSG3-GFP binding, flow cytometry; hits give low values; binding (percent of control), % at 10 µM;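 active means binding more than 3 SD below its plate's average and above zero; inconclusive means below that plate limit but binding exactly zero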;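 further: hits lower antibody fragment binding to DSG3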
Target sequence (P32926 whole entry, looked up, the tested form may be a part): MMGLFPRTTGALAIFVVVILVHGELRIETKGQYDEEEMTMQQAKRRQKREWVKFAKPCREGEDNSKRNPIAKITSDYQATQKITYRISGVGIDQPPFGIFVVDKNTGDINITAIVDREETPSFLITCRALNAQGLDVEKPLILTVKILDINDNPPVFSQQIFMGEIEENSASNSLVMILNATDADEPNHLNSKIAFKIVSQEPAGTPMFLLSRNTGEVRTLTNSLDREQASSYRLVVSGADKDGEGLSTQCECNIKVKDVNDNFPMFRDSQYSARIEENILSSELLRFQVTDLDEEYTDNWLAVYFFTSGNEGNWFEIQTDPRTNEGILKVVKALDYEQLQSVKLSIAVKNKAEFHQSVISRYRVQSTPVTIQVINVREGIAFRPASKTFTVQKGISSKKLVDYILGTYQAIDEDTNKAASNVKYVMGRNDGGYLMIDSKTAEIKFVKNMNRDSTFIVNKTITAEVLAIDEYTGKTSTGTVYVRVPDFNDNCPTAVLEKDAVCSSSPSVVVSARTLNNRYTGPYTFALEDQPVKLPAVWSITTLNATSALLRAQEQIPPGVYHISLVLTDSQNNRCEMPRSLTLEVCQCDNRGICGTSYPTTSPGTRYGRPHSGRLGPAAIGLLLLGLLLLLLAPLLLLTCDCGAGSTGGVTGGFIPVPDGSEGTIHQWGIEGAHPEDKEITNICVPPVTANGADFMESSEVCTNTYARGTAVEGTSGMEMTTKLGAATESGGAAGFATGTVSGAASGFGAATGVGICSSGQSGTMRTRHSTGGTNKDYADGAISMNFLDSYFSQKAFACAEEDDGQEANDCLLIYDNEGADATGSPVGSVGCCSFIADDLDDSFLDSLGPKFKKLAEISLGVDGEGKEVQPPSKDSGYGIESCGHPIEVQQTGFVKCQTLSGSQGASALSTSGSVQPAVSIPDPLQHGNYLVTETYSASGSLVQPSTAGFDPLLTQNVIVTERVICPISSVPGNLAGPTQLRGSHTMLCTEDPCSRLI
T cell HTS: modulates CD8 T cell binding to vesicles; 330,000 compounds, 0.068% hits; 2C CD8+ T cell-vesicle binding, flow cytometry; hits give low values; AID 2052; response (vesicle binding), % at 7 µM;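 active means response, share of CD8 T cells binding vesicles, and their 90th percentile fluorescence all below set limits, cut at about 80% in these data, passing the limit was not always enough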;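 further: values below 100% mean blocked vesicle binding to the CD8+ T cells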
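material = purified 2C TCR transgenic mouse naive CD8+ T cells | controls = Unloaded micro-vesicles (low), QL9 vesicles with 0.7% DMSO (high) | detection = cytometric PE anti-B7-1 and Alexa647 anti-CD8 signals after 1% paraformaldehyde fixation | incubation = binding step 1.5 h, 37 °C, antibody labelling 20 min, ice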
Vif imaging: HIV Vif inhibition; HEK293T cells, Vif self-association by quenched fluorescence, imaging, 24 h; inhibition, % at 7.49 µM; 340,000 compounds, 0.35% hits; AID 602346; in the data active means inhibition above about 50%, passing the limit was not always enough; inconclusive means no clear call, values can overlap the other calls; inactive means below about 31%
Hits are given with their value; n = inactive; u = inconclusive; x = not tested or not shown; + = active, no number. Most compounds without a hit are left out; they make up all but 1.7% or so of the library.

SMILES | Myeloid diff MLP | Pemphigus Ab inh | T cell HTS | Vif imaging
CC1(C(=O)NCc2ccccc2)CSCC(=O)N1Cc1cccc(F)c1 (stereo unspecified) | n | x | x | x
C/C(=N/NC(=O)CNc1ccc(C)cc1)c1ccc(Cl)cc1 | n | n | n | n
CNc1ccc(-c2cccc(C(=O)N3CCOCC3)c2)cn1 | n | x | x | n
Cc1cc(C)n2nc(C(=O)OCC(=O)c3ccc(F)cc3)nc2n1 | n | n | n | n
COc1cccc(Nc2nc(CN3CCOCC3)nc3sc4c(c23)CCCC4)c1 | n | n | n | 96
Cc1noc(C)c1-c1ccc(C(=O)NCCc2ccccc2)c2occc12 | n | x | x | n
CN(C)S(=O)(=O)c1cccc(-n2sc3ccccc3c2=O)c1 | n | 28.6 | n | n
O=S(=O)(CCNCCc1ccccc1)NCc1ccccc1 | n | n | x | n
Cc1ccn2c(Nc3ccc4c(c3)OCO4)c(-c3ccccn3)nc2c1 | n | n | n | n
Cc1ccc(C(=O)OCC(=O)NC2CCCCCC2)c(C)c1 | n | n | x | n
Cc1cc(NC(=O)CSc2nc3ccccc3c(=O)n2CCCC(=O)NCc2ccco2)n[nH]1 | n | n | n | 51
CCc1ccc(-c2cc(C)no2)cc1S(=O)(=O)N1CCN(c2ccc(F)cc2)CC1 | + | n | n | n
COc1cccc(C2=Nn3c(nnc3-c3ccccc3O)SC2)c1 | n | x | n | x
O=C(NC1CCCC1)C(c1ccncc1)N(C(=O)c1csnn1)c1ccccc1F (stereo unspecified) | n | x | n | n
Cn1c(C(=O)N2CCN(c3ncccn3)CC2)cc2c(=O)n(C)c3ccccc3c21 | n | n | x | n
COc1ccc(C(=O)NNC(=S)NC(=O)c2cccs2)cc1 | n | n | n | n
CC(C)c1nc(SCC(=O)NC2CCCC2)c2ccccc2n1 | + | x | n | n
Cc1ccc(C)c(NCCCCC(=O)O)c1 | n | x | x | n
O=C1c2ccc(-c3ccc(F)cc3OCc3ccccc3)cc2S(=O)(=O)c2cccc(C(=O)N3CCN(c4ncc(Br)cn4)CC3)c21 | n | 89.0 | n | x
C1=C2C[N+]3(CCCC3)CC2Cc2ccc3ccccc3c21 (stereo unspecified) | + | n | n | n
COc1cccc(C2NC(=O)NC(C)=C2C(=O)Nc2ccc(C)cc2)c1OC (stereo unspecified) | + | n | n | n
CCOc1ccc(C(=O)CCC(=O)N2CCN(c3ccc(O)cc3)CC2)cc1 | + | n | n | n
O=C(NC1CCCC1)c1ccc(Cn2c(=O)[nH]c3ccsc3c2=O)cc1 | n | n | n | n
CCN(CC)CCNC(=O)c1cn(CC)c2ccc(S(=O)(=O)N(C)C3CCCCC3)cc2c1=O | n | n | n | n
Cn1c(CNC(=O)CNS(=O)(=O)c2ccccc2)cc(=O)n(C)c1=O | n | n | n | n
SMILES | Myeloid diff MLP | Pemphigus Ab inh | T cell HTS | Vif imaging
CN(/N=C/c1ccc(N(C)C)cc1)C1=NS(=O)(=O)c2ccccc21 | n | n | n | 127.9
CC(C)Oc1ccc(Br)cc1/C=N\NC(N)=S | + | n | n | n
COn1c(=O)c(-c2ccccc2)[n+]([O-])c2ccccc21 | n | n | n | 50.7
CC(C)[C@@H]1Cc2[nH]c(=S)[nH]c(=O)c2[C@H](CCc2ccccc2)O1 | n | x | x | x
CCOc1ccc(N(CC(=O)NCc2ccccc2C)S(C)(=O)=O)cc1 | n | n | n | n
Cc1nc(NNC(=O)c2ccc(Cl)cc2Cl)cc(-c2ccccc2)n1 | n | 71 | n | n
Cc1ccccc1NC(=O)Nc1nc(C2CCC(=O)N2)cs1 (stereo unspecified) | n | x | x | n
CC(C)C[C@@H]1CN(CCCC[C@H]2CNC(=O)C(=O)N2CCC2CCCCC2)C(=O)C(=O)N1CC1CCCCC1 | n | x | x | x
O=c1c2ccccc2sn1-c1ccc(S(=O)(=O)N2CCCCC2)cc1 | n | n | n | x
COCC(C)n1c(C)cc(C(=O)COC(=O)c2nn(C)c(=O)c3ccccc23)c1C (stereo unspecified) | n | 64 | n | n
Cc1ccnc(NC(=O)Nc2ccc(Br)cc2Cl)c1 | + | n | n | n

Screens as filed in PubChem.
